ChEMBL document CHEMBL1208709, “Synthesis and pharmacological evaluation of 1,1,3-substituted urea derivatives as potent TNF-alpha production inhibitors” (2010)
The source made the active and inactive calls. No cut-off for these calls is given here.

system: Rattus norvegicus; test: Antiinflammatory activity in po dosed Lewis rat assessed as inhibition of LPS-induced TNFalpha production administered 30 mins prior to LPS challenge measured after 1.5 hrs; type: functional
Summary of the method: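 Overnight-fasted male Lewis rats (seven weeks old) were dosed orally at 0.1, 0.3, 1 and 3 mg/kg, 30 min before IV LPS (E. coli 055:B5 in saline). Serum TNF-α was measured by ELISA 1.5 h post-LPS, five rats per group, mean ± SEM. Dunnett's t-test versus vehicle; ED₅₀ taken from the dose-response.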

Point of comparison: `CCCCCN(CCC12CC3CC(CC(C3)C1)C2)C(=O)NCCCc1ccncc1`, ED50 1.7 mg/kg. Against it:
- O=C(NCCCc1ccncc1)N(CCCC1CCCCC1)CCC1CCCCC1 — 5-fold lower, 0.34 mg/kg

system: Rattus norvegicus; test: Antiinflammatory activity in Lewis rat assessed as inhibition of LPS-induced TNFalpha production at 2 mg/kg, po administered 30 mins prior to LPS challenge measured after 1.5 hrs; type: functional

Point of comparison: `CCCCN(CCN1CCOCC1)C(=O)NCCCc1ccncc1`, inhibition in vivo at 2 mg/kg 21%. Against it:
- COCCCN(CCC1CC2CCC1C2)C(=O)NCCCc1ccncc1 (stereo unspecified) — lower, 10%
- CCCCCN(CCC12CC3CC(CC(C3)C1)C2)C(=O)NCCCc1ccncc1 — higher, 72%
- O=C(NCCCc1ccncc1)N(CCC1CCCCC1)CCC1CCOCC1 — higher, 38%
- O=C(NCCCc1ccncc1)N(CCCN1CCOCC1)CCC1CCCCC1 — higher, 43%
- O=C(NCCCc1ccncc1)N(CCC1CCCCC1)CCN1C2CCC1CC2 — higher, 48%
- O=C(NCCCc1ccncc1)N(CCCC1CCCCC1)CCC1CCCCC1 — higher, 92%
- O=C(NCCCc1ccncc1)N(CCCC1CCCCC1)CC1CCCCC1 — higher, 71%
- O=C(NCCCc1ccncc1)N(CCC1CC2CCC1C2)CCN1CCOCC1 (stereo unspecified) — higher, 55%
- CCOCCN(CCC1CCCCC1)C(=O)NCCCc1ccncc1 — lower, 4%
- O=C(NCCCc1ccncc1)N(CCN1CCOCC1)CCC12CC3CC(CC(C3)C1)C2 — higher, 45%
- O=C(NCCCc1ccncc1)N(CCC1CCCCC1)CCC1CCCCC1 — higher, 91%
- O=C(NCCCc1ccncc1)N(CCCN1CCOCC1)CCC12CC3CC(CC(C3)C1)C2 — higher, 45%
- CCCCN(CCCOC)C(=O)NCCCc1ccncc1 — the same, 21%
- O=C(NCCCc1ccncc1)N(CCCN1CCOCC1)CCC1CC2CCC1C2 (stereo unspecified) — higher, 44%
- CCCCN(CCCN1CCOCC1)C(=O)NCCCc1ccncc1 — higher, 32%
- O=C(NCCCc1ccncc1)N(CCCC1CCCCC1)CCC1CCCC1 — higher, 87%
- O=C(NCCCc1ccncc1)N(CCN1CCOCC1)CCN1C2CCC1CC2 — lower, 8%
- COCCOCCN(CCC1CCCCC1)C(=O)NCCCc1ccncc1 — lower, 14%
- O=C(NCCCc1ccncc1)N(CCC1CCCCC1)CCN1CCOCC1 — higher, 50%

In the case of `CCOCCN(CCC1CC2CCC1C2)C(=O)NCCCc1ccncc1` (stereo unspecified), the inhibition is reported as “inactive”.
`O=C(NCCCc1ccncc1)N(CCC1CCOCC1)CCN1CCOCC1` was tested, and the inhibition was “inactive”.
In the case of `COCCCN(CCC1CCCCC1)C(=O)NCCCc1ccncc1`, the inhibition is reported as “inactive”.
With `CCCCN(CCOCC)C(=O)NCCCc1ccncc1` the inhibition was “inactive”.
